Converted amounts (≈) assume the structure as drawn. Each block holds one compound with its values, some of them ahead of it. The source made the active and inactive calls. No cut-off for these calls is given here.
Columns and labels:
[1] = Induction of tubulin polymerization
LOX = assay: Antitumor activity against human LOX cells xenografted in Foxn1nu mouse assessed as reduction in tumor growth at 1 to 6 mg/kg, iv; type: functional, organism-based
Outline: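 LOX melanoma cells (2 × 10⁶ per animal) were implanted s.c. in the flank of female NU/NU-Foxn1nu mice, which were staged at about 100 mg tumor mass. Compound was dosed i.v. in 0.9% saline on days 1, 5 and 9 after staging, with a vehicle-only i.v. control. Five mice per group. Relative tumor growth = mean tumor mass on day d / group mean on day 0.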

NCI-H460 = assay: Antitumor activity against human H460 cells xenografted in Foxn1nu mouse assessed as reduction in tumor growth at 2.5 to 10 mg/kg, po; type: functional, organism-based
Outline: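 Female NU/NU-Foxn1nu mice were injected s.c. in the flank with 1 × 10⁶ H460 cells per animal and staged (randomized) when tumors reached about 100 mg. Compound was given by oral gavage in Klucel on days 0 and 7 after staging. Controls received vehicle only, i.v. Nine animals per group; tumor mass was followed over days.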

COLO 205 = assay: Antiproliferative activity against human COLO205 cells after 24 hrs by MTS assay; type: functional, cell-based
[2] = Ratio of IC50 for human KBV1 cells to IC50 for human KB cells; type: functional
Outline: (§1)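 Resistance ratio: IC50 in KB 8.5 or KB V1 cells divided by IC50 in parental KB cells, each IC50 from 10-concentration duplicate dose–response curves; ratio near 1 means no resistance.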

KB [3] = assay: Ratio of IC50 for human KB 8.5 cells to IC50 for human KB cells; type: functional; outline: as §1
[4] = Antiproliferative activity against human KB 8.5 cells after 3 days by SRB assay; type: functional, cell-based; conditions: 72 h
[5] = Antiproliferative activity against human KBV1 cells after 3 days by SRB assay; type: functional, cell-based; conditions: KB-V1, 72 h
KB [6] = assay: Antiproliferative activity against human KB cells after 3 days by SRB assay; type: functional, cell-based; conditions: 72 h
[7] = Bioavailability in rat; type: ADME, organism-based; conditions: in vivo
Outline: (§2)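 Rat pharmacokinetic parameters were derived by non-compartmental, model-independent analysis.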

[8] = Metabolic stability in male cynomolgus monkey liver microsomes at 1 uM after 30 mins; type: ADME, Macaca fascicularis, Microsome
Outline: (§3)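 Liver microsomes (1 mg/mL) from each species and sex were incubated with compound for 30 min at 37 °C in the presence of NADPH. Read-out was metabolic half-life (t1/2).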

[9] = Volume of distribution in rat; type: ADME, organism-based; conditions: in vivo; outline: as §2
[10] = Metabolic stability in male Beagle dog liver microsomes at 1 uM after 30 mins; type: ADME, Canis lupus familiaris, Microsome; outline: as §3
[11] = Metabolic stability in male human liver microsomes at 1 uM after 30 mins; type: ADME, Microsome; outline: as §3
[12] = Metabolic stability in female Sprague-Dawley rat liver microsomes at 1 uM after 30 mins; type: ADME, Microsome; outline: as §3
[13] = Half life in rat; type: ADME, organism-based; conditions: in vivo; outline: as §2
[14] = Metabolic stability in female nude mouse liver microsomes at 1 uM after 30 mins; type: ADME, Microsome; outline: as §3
[15] = Metabolic stability in male Sprague-Dawley rat liver microsomes at 1 uM after 30 mins; type: ADME, Microsome; outline: as §3
[16] = Clearance in rat; type: ADME, organism-based; conditions: in vivo; outline: as §2
[17] = Aqueous solubility at pH 7.4 by shake flask method; type: physicochemical

SMILES: CNCCCOc1cc(F)c(-c2c(Cl)nc(-c3cnccn3)nc2N[C@@H](C)C(F)(F)F)c(F)c1 [listing 1 of 3 here]
Activity [1]: Active
Activity (LOX): Active
Activity (NCI-H460): Active

SMILES: CNCCCOc1cc(F)c(-c2c(Cl)nc(-c3cnccn3)nc2N[C@@H](C)C(F)(F)F)c(F)c1 [listing 2 of 3 here]
IC50 (COLO 205; Homo sapiens, COLO 205, 24 h): 8.9 nM

SMILES: CNCCCOc1cc(F)c(-c2c(Cl)nc(-n3cccn3)nc2N[C@@H](C)C(F)(F)F)c(F)c1 [listing 1 of 3 here]
Ratio IC50 [2]: 237
Ratio IC50 (KB [3]): 13
IC50 [4]: 32 nM
IC50 [5]: 569 nM
IC50 (KB [6]): 2.4 nM

SMILES: Fc1cc(F)c(-c2c(Cl)nc(-c3cccnc3)nc2NCC(F)(F)F)c(F)c1
IC50 (COLO 205; Homo sapiens, COLO 205, 24 h): 3930 nM

SMILES: Fc1cc(F)c(-c2c(Cl)nc(-c3ccccn3)nc2NCC(F)(F)F)c(F)c1
IC50 (COLO 205; Homo sapiens, COLO 205, 24 h): 39 nM

SMILES: Cn1ccnc1-c1nc(Cl)c(-c2c(F)cc(F)cc2F)c(NCC(F)(F)F)n1
IC50 (COLO 205; Homo sapiens, COLO 205, 24 h): 77 nM

SMILES: CN(C)CCCOc1cc(F)c(-c2c(Cl)nc(-c3ncccn3)nc2NCC(F)(F)F)c(F)c1
IC50 (COLO 205; Homo sapiens, COLO 205, 24 h): 49 nM

SMILES: Fc1cc(F)c(-c2c(Cl)nc(-c3ccc4ccccc4n3)nc2NCC(F)(F)F)c(F)c1
IC50 (COLO 205; Homo sapiens, COLO 205, 24 h): 250 nM

SMILES: Fc1cc(F)c(-c2c(Cl)nc(-n3ccnc3)nc2NCC(F)(F)F)c(F)c1
IC50 (COLO 205; Homo sapiens, COLO 205, 24 h): 3030 nM

SMILES: CN(C)CCOc1cc(F)c(-c2c(Cl)nc(-c3cnccn3)nc2NCC(F)(F)F)c(F)c1
IC50 (COLO 205; Homo sapiens, COLO 205, 24 h): 128 nM

SMILES: CC[C@]1(O)C[C@H]2CN(CCc3c([nH]c4ccccc34)[C@@](C(=O)OC)(c3cc4c(cc3OC)N(C=O)[C@H]3[C@@](O)(C(=O)OC)[C@H](OC(C)=O)[C@]5(CC)C=CCN6CC[C@]43[C@@H]65)C2)C1 [VINCRISTINE]
Ratio IC50 [2]: 925
IC50 (COLO 205; Homo sapiens, COLO 205, 24 h): 2.6 nM
IC50 [4]: 58 nM
IC50 [5]: 2040 nM
IC50 (KB [6]): 2.2 nM

SMILES: CN(C)CCCOc1cc(F)c(-c2c(Cl)nc(-c3cnccn3)nc2NCC(F)(F)F)c(F)c1 [listing 1 of 2 here]
Ratio IC50 [2]: 5
Ratio IC50 (KB [3]): 1.2
IC50 (COLO 205; colo 205): 22 nM
IC50 [4]: 24 nM
IC50 [5]: 99 nM
IC50 (KB [6]): 20 nM

SMILES: CNCCCOc1cc(F)c(-c2c(Cl)nc(-n3cccn3)nc2N[C@@H](C)C(F)(F)F)c(F)c1 [listing 3 of 3 here]
Activity [1]: Active

SMILES: CNCCCOc1cc(F)c(-c2c(Cl)nc(-c3ccccn3)nc2N[C@@H](C)C(F)(F)F)c(F)c1 [listing 2 of 3 here]
Ratio IC50 [2]: 68
IC50 [4]: 21 nM
IC50 [5]: 423 nM
IC50 (KB [6]): 6.2 nM

SMILES: CC(=O)O[C@H]1C(=O)[C@@]2(C)[C@H]([C@H](OC(=O)c3ccccc3)[C@]3(O)C[C@H](OC(=O)[C@H](O)[C@@H](NC(=O)c4ccccc4)c4ccccc4)C(C)=C1C3(C)C)[C@]1(OC(C)=O)CO[C@@H]1C[C@@H]2O [PACLITAXEL]
IC50 (COLO 205; Homo sapiens, COLO 205, 24 h): 3.3 nM
IC50 [5]: 2010 nM

SMILES: Fc1cc(F)c(-c2c(Cl)nc(-c3ccncc3)nc2NCC(F)(F)F)c(F)c1
IC50 (COLO 205; Homo sapiens, COLO 205, 24 h): > 5000 nM

SMILES: CNCCCOc1cc(F)c(-c2c(Cl)nc(-c3cnccn3)nc2N[C@@H](C)C(F)(F)F)c(F)c1 [listing 3 of 3 here]
bioavailability [7]: 100%
half-life at 1 µM [8]: > 60 min
Ratio IC50 [2]: 58
Ratio IC50 (KB [3]): 3.4
Vd [9]: 14 L/kg
half-life at 1 µM [10]: > 60 min
IC50 (COLO 205; colo 205): 6.9 nM
half-life at 1 µM [11]: > 60 min
half-life at 1 µM [12]: > 60 min
half-life [13]: 516 min
IC50 [4]: 24 nM
half-life at 1 µM [14]: > 60 min
half-life at 1 µM [15]: > 60 min
IC50 [5]: 405 nM
IC50 (KB [6]): 7 nM
clearance [16]: 21 mL/min/kg
solubility thermodynamic [17]: 540 µg/mL (≈ 1070 µM)

SMILES: C[C@H](Nc1nc(-n2cccn2)nc(Cl)c1-c1c(F)cc(F)cc1F)C(F)(F)F
IC50 (COLO 205; Homo sapiens, COLO 205, 24 h): 19 nM

SMILES: Fc1cc(F)c(-c2c(Cl)nc(-c3ncccn3)nc2NCC(F)(F)F)c(F)c1
IC50 (COLO 205; Homo sapiens, COLO 205, 24 h): 265 nM

Other lines, results leading:

IC50 (COLO 205; Homo sapiens, COLO 205, 24 h): 53 nM
SMILES: Fc1cc(F)c(-c2c(Cl)nc(-n3cccn3)nc2NCC(F)(F)F)c(F)c1

IC50 (COLO 205; Homo sapiens, COLO 205, 24 h): 2.4 nM
SMILES: CNCCCOc1cc(F)c(-c2c(Cl)nc(-n3cccn3)nc2N[C@@H](C)C(F)(F)F)c(F)c1 [listing 2 of 3 here]

IC50 (COLO 205; Homo sapiens, COLO 205, 24 h): 4680 nM
SMILES: Fc1cc(F)c(-c2c(Cl)nc(-c3nccc4ccccc34)nc2NCC(F)(F)F)c(F)c1

IC50 (COLO 205; Homo sapiens, COLO 205, 24 h): 32 nM
SMILES: CN(C)CCCCOc1cc(F)c(-c2c(Cl)nc(-c3cnccn3)nc2NCC(F)(F)F)c(F)c1

IC50 (COLO 205; Homo sapiens, COLO 205, 24 h): 84 nM
SMILES: Fc1cc(F)c(-c2c(Cl)nc(-c3cnccn3)nc2NCC(F)(F)F)c(F)c1

IC50 (COLO 205; Homo sapiens, COLO 205, 24 h): 51 nM
SMILES: C[C@H](Nc1nc(-c2cnccn2)nc(Cl)c1-c1c(F)cc(F)cc1F)C(F)(F)F

IC50 (COLO 205; Homo sapiens, COLO 205, 24 h): 3460 nM
SMILES: Fc1cc(F)c(-c2c(Cl)nc(-c3cccs3)nc2NCC(F)(F)F)c(F)c1

IC50 (COLO 205; Homo sapiens, COLO 205, 24 h): 5.2 nM
SMILES: CNCCCOc1cc(F)c(-c2c(Cl)nc(-c3ccccn3)nc2N[C@@H](C)C(F)(F)F)c(F)c1 [listing 1 of 3 here]

IC50 (COLO 205; Homo sapiens, COLO 205, 24 h): 682 nM
SMILES: CN(C)CCCOc1cc(F)c(-c2c(Cl)nc(-n3ccnc3)nc2NCC(F)(F)F)c(F)c1

IC50 (COLO 205; Homo sapiens, COLO 205, 24 h): 29 nM
SMILES: C[C@H](Nc1nc(-c2ccccn2)nc(Cl)c1-c1c(F)cc(F)cc1F)C(F)(F)F

IC50 (COLO 205; Homo sapiens, COLO 205, 24 h): 18 nM
SMILES: CN(C)CCCOc1cc(F)c(-c2c(Cl)nc(-c3cnccn3)nc2NCC(F)(F)F)c(F)c1 [listing 2 of 2 here]

IC50 (COLO 205; Homo sapiens, COLO 205, 24 h): 119 nM
SMILES: Fc1cc(F)c(-c2c(Cl)nc(-c3cc4ccccc4cn3)nc2NCC(F)(F)F)c(F)c1

Activity [1]: Active
SMILES: CNCCCOc1cc(F)c(-c2c(Cl)nc(-c3ccccn3)nc2N[C@@H](C)C(F)(F)F)c(F)c1 [listing 3 of 3 here]

IC50 (COLO 205; Homo sapiens, COLO 205, 24 h): 232 nM
SMILES: Fc1cc(F)c(-c2c(Cl)nc(-c3ccco3)nc2NCC(F)(F)F)c(F)c1
